Only some compounds are listed: those with a hit (about 2.6% of all), similar ones and a draw of the others.
V1aR counter – V1a receptor agonism, counter-screen for OXTR agonists; P37288; CHO-V1R cells, Fluo-8 calcium fluorescence, agonist mode; 0% DMSO, 100% 3 nM vasopressin; activation, % at 3 µM; 0.25% of 320,000 active;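 active means activation above the mean activation of all tested compounds plus 3 SD, per screening run, cut at about 20% in these data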;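 further: signal is peak over basal fluorescence ratio across a 100 second FLIPR read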
OXTR agonist – human OXTR agonism; AID 2435; 0.32% of 320,000 active; CHO-OTR cells, Fluo-8 calcium fluorescence; normalized: DMSO 0%, oxytocin 100%; activation, % at 3 µM;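 active means activation above the mean of all tested compounds plus 3 SD, cutoff set per screening run, cut at about 20% in these data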;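 further: peak over basal fluorescence ratio from a 100 s FLIPR kinetic read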
OX1R antag-1 – blocks the human orexin 1 receptor. O43613. OX1R-expressing cells, FRET antagonist read-out. inhibition, % at 6.6 µM. 1.8% of 330,000 active. AID 485270; in the data active means inhibition mostly above about 38%, no sharp cut-off; inactive means mostly below about 40%;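 further: 0% = agonist challenge alone and 100% = reference antagonist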
Target sequence (O43613 whole entry, looked up): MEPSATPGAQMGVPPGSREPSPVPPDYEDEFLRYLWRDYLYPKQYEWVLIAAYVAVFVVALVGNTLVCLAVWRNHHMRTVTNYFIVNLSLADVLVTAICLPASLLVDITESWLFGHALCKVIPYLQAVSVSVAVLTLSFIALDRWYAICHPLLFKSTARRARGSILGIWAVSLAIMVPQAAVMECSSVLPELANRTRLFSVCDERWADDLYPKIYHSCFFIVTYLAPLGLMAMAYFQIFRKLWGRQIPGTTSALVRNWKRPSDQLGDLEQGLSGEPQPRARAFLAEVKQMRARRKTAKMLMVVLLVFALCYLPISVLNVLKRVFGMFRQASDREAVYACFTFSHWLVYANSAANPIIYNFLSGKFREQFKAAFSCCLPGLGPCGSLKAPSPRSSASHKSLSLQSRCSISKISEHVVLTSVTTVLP
OX1R antag-2 – blocks the human orexin 1 receptor; inhibition, % at 5 µM; 0.43% of 330,000 active; O43613; CHO/OX1R cells, Fluo-8 calcium fluorescence, orexin A; AID 434989;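 active means inhibition above its plate's threshold, mean inhibition of all tested compounds on the plate plus 3 SD, cut at about 37% in these data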;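 further: 0% = orexin A challenge wells and 100% = SB-334867-A antagonist wells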
CHO parental Ca – counter-screen for OX1R antagonists: effect in parental CHO cells; parental CHO-K1, ATP-induced calcium, Fluo-8 fluorescence; inhibition, % at 5.6 µM; 0.63% of 330,000 active; AID 463079;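 active means inhibition above that plate's mean sample inhibition plus 3 SD, cut at about 26% in these data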;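 further: 0% = ATP-challenged DMSO wells and 100% = DMSO wells without ATP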
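Assay system – parental CHO cells · Reagent – ATP stimulus · Detection – intracellular calcium via Fluo-8 no-wash fluorescent dye · Evaluation – percent inhibition of ATP-evoked calcium rise, normalized to controls · Controls – ATP wells versus no-ATP DMSO wells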
OXTR potentiate – potentiators of human oxytocin receptor; P30559; CHO-OTR cells, Fluo-8 calcium fluorescence, potentiator mode; 0% = oxytocin EC15, 100% = EC100; activation, % at 3 µM; 0.061% of 320,000 active;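 active means activation above that plate's cutoff, the mean activation of tested compounds plus 3 SD, cut at about 6.6% in these data, passing the limit was not always enough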;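 further: 100% uses oxytocin at 75 nM as the full agonist control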
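Assay system: CHO cell line stably expressing human OTR | Also added: Oxytocin at about EC15, sub-maximal agonist stimulus | Times: Compound 6 min at room temperature before oxytocin, 100 s read | Measured by: Fluo-8 intracellular calcium fluorescence, ex 470-495, em 515-575 nm | Controls: EC15 oxytocin alone as 0%, 75 nM oxytocin as 100%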
Starred values were filed as active, the others as inactive; . = not tested or not shown.

SMILES	V1aR counter	OXTR agonist	OX1R antag-1	OX1R antag-2	CHO parental Ca	OXTR potentiate
O=C(NCC1CC1(Cl)Cl)Nc1ccc(Cl)c(Cl)c1 (centres undefined)	7	7	39	2	33*	-8
COc1ccc(S(=O)(=O)N2CCCCC2)cc1NC(=O)c1cncc(Br)c1	2	0	2	-18	-4	-3
O=c1[nH]c(=O)c2nnc(N/N=C/c3ccccc3F)nc2[nH]1	1	-1	38	-1	-4	-7
Cc1cccc(C)c1NC(=O)CSc1ncnc2[nH]ncc12	1	1	4	10	-12	-3
CCc1nnc(N/N=C/c2c(Cl)cccc2Cl)n1N	0	0	45*	-14	-4	3
CCOC(=O)c1c(C)[nH]c(C)c1C(=O)CN1C(=O)NC2(CCCCCC2)C1=O	-1	-2	7	-8	-17	3
O=c1[nH]cnc2ncc(-c3ccc(O)cc3)nc12	0	-1	60*	1	-9	-6
O=C(CNC(=O)c1ccc(Cl)cc1Cl)Nc1ccc(F)cc1	0	-1	12	-27	-9	0
COc1cccc(Nc2nc3ccccc3nc2NS(=O)(=O)c2cccs2)c1	11	11	43*	-4	8	-22
Cc1ccc(OCCSc2nc3ccccc3n2CC(=O)O)cc1C	1	-1	43*	-4	-12	-7
O=S(=O)(Nc1ccc(S(=O)(=O)N2CCCC2)cc1)c1ccccc1Br	0	1	3	-9	-5	-3
C=CCn1c(SCCCCCC)nc(O)cc1=O	-1	0	5	-16	-11	4
Cc1csc(=O)n1CCC(=O)OCc1nnc(-c2ccc([N+](=O)[O-])cc2)o1	3	5	50*	-16	-12	-10
O=c1[nH]c(/C=C\c2ccccc2F)nc(O)c1[N+](=O)[O-]	1	1	14	-15	6	-5
CN(CC(=O)Nc1ccccc1C(F)(F)F)C(=O)c1ccc(N2C(=O)CCC2=O)cc1	1	0	10	-7	-6	0
CCOc1ccc(N=Nc2c(=O)[nH]n3c(=O)c4c([nH]c23)CCCC4)cc1	0	0	14	-11	-5	-3
O=c1c(/C=N/O)c(Nc2ccccc2)nc2ccccn12	-1	-2	73*	9	0	-6
Cc1nn(Cc2ccc(Cl)c(Cl)c2)c(C)c1NC(=O)c1cc(CC(C)C)on1	2	-1	17	-27	33*	-8
COc1ccc(-c2c(=O)n(OCc3ccccn3)c3ccccc3[n+]2[O-])cc1OC	1	0	55*	-22	-16	-2
COc1cc(OC)cc(C(=O)Nn2c(C)nc3ccccc3c2=O)c1	0	-1	10	-9	-3	-10
N#Cc1ccc(CSc2nnc(-c3ccncc3)n2CCc2ccccc2)cc1	3	2	47	-15	-22	-20
CCOC(=O)c1c(-c2ccc(OC)cc2)csc1NC(=O)CNCc1ccco1	1	0	46*	-8	-20	-5
CC(Oc1cccnc1[N+](=O)[O-])C(=O)N1CCc2ccccc21 (centres undefined)	0	-1	20	11	-5	-3
Nc1ccccc1C(=O)N/N=C1\C2CN3CCN(C2)CC1(c1ccccc1)C3	0	1	19	0	-5	14*
Cc1cccc(-n2c(=O)c(C#N)cc3c(=O)n4ccccc4nc32)c1	-2	-2	60*	-11	-17	2
SMILES	V1aR counter	OXTR agonist	OX1R antag-1	OX1R antag-2	CHO parental Ca	OXTR potentiate
C=CCn1c(SC(C)CC)nc(O)cc1=O (centres undefined)	30*	46*	4	-7	7	-32
CCN(CC)c1ccc(NC(=O)/C=C/c2cc(Br)ccc2OC)cc1	-1	-1	50*	-19	-10	-7
Cc1n[nH]c(=O)c2c(NC(=O)CSc3nc4ccccc4c(=O)n3-c3ccc(OC(F)F)cc3)oc(C)c12	3	-1	76*	-8	-21	-4
CN1CCN(CC(=O)Nc2cc(N3CCOCC3)ccc2[N+](=O)[O-])CC1	0	2	65*	-4	2	-2
COc1cc(/C=C2\SC(=N)N(c3ccc(F)cc3)C2=O)ccc1O	3	1	38	15	-10	-20
CN(CC1COc2ccccc2O1)C(=O)c1cccc(S(=O)(=O)N2CCCC2)c1 (centres undefined)	1	2	5	-24	-15	-7
O=C(CSc1cn(CCNC(=O)c2cccs2)c2ccccc12)NC1CCCCC1	3	-1	41*	-15	-5	-8
CCn1c(C)nc2cc(-c3nnc(-c4c(-c5ccccc5)noc4C)o3)ccc21	10	14	45*	13	37*	-10
O=C(O)c1ccc(C(=O)c2ccc3c(c2)C(=O)N(CCO)C3=O)cc1	0	2	74*	-4	9	-12
O=[N+]([O-])c1ccc(NCCNCCOc2nonc2-c2ccccc2)c([N+](=O)[O-])c1	-1	1	43*	-17	5	-27
COc1ccc(NC(=S)NC(NC(=O)c2cccc(Cl)c2)C(Cl)(Cl)Cl)c([N+](=O)[O-])c1 (centres undefined)	14	13	31	7	26*	-12
Oc1c(Br)cc(/C=N/NC(=S)NCc2ccco2)cc1Br	2	1	37*	-2	-5	-3
CC1=C/C(=N\OS(=O)(=O)c2ccccc2)C(C(C)C)=CC1=O	-1	-2	37	51*	45	-5
O=C(NN(c1ccccc1)c1ccccc1)c1ccc([N+](=O)[O-])o1	0	0	10	-14	-16	-3
CCOC(=O)C1=C(C)N(C[C@@H]2CC[C@@H](Cc3ccc(-c4ccccc4)cc3)O2)C(=O)NC1c1cccc([N+](=O)[O-])c1 (some centres undefined)	.	.	3	-28	-19	.
CCOC(=O)N1CCC(NC(=O)c2cc3cc4cc(OC)ccc4nc3o2)CC1	6	1	32	-17	-16	-3
